Laboratory results from ChEMBL document CHEMBL1649446, “Comparative antipneumococcal activities of sulopenem and other drugs” (2009).
In brackets after ≈: the same amount, converted by molar mass.

Columns and labels:
Format in all cases: functional
Streptococcus pneumoniae [1] = experiment: Antimicrobial activity against Streptococcus pneumoniae isolate 3681 by agar dilution method
Outline: (§1)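 Agar dilution MIC on Mueller-Hinton agar with 5% sheep blood, inocula 10^4 CFU/spot; amoxicillin-clavulanate combined 1:2; S. pneumoniae ATCC 49619 quality control each run.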

Streptococcus pneumoniae [2] = experiment: Antimicrobial activity against Streptococcus pneumoniae isolate 2874 by agar dilution method; outline: as §1
Streptococcus pneumoniae [3] = experiment: Antimicrobial activity against Streptococcus pneumoniae isolate 3412 by agar dilution method; outline: as §1
Streptococcus pneumoniae [4] = experiment: Antimicrobial activity against Streptococcus pneumoniae isolate 1146 by agar dilution method; outline: as §1
Streptococcus pneumoniae [5] = experiment: Antimicrobial activity against compound-intermediate Streptococcus pneumoniae by agar dilution method; outline: as §1
Streptococcus pneumoniae [6] = experiment: Antimicrobial activity against Streptococcus pneumoniae isolate 1397 by agar dilution method; outline: as §1
Streptococcus pneumoniae [7] = experiment: Antimicrobial activity against Streptococcus pneumoniae isolate 33 by agar dilution method; outline: as §1
Streptococcus pneumoniae [8] = experiment: Antimicrobial activity against Streptococcus pneumoniae isolate 3791 by agar dilution method; outline: as §1
Streptococcus pneumoniae [9] = experiment: Antimicrobial activity against Streptococcus pneumoniae isolate 1564 by agar dilution method
Streptococcus pneumoniae [10] = experiment: Antimicrobial activity against Streptococcus pneumoniae isolate 3346 by agar dilution method
Streptococcus pneumoniae [11] = experiment: Antimicrobial activity against Streptococcus pneumoniae isolate 1384 by agar dilution method; outline: as §1
Streptococcus pneumoniae [12] = experiment: Antimicrobial activity against Streptococcus pneumoniae isolate 3260 by agar dilution method
Streptococcus pneumoniae [13] = experiment: Antimicrobial activity against Streptococcus pneumoniae isolate 2686 by agar dilution method; outline: as §1
Streptococcus pneumoniae [14] = experiment: Antimicrobial activity against Streptococcus pneumoniae isolate 3374 by agar dilution method; outline: as §1
Streptococcus pneumoniae [15] = experiment: Antimicrobial activity against Streptococcus pneumoniae isolate 3275 by agar dilution method; outline: as §1
Streptococcus pneumoniae [16] = experiment: Antimicrobial activity against Streptococcus pneumoniae isolate 4747 by agar dilution method; outline: as §1
Streptococcus pneumoniae [17] = experiment: Antimicrobial activity against Streptococcus pneumoniae isolate 1147 by agar dilution method; outline: as §1
Streptococcus pneumoniae [18] = experiment: Antimicrobial activity against Streptococcus pneumoniae isolate 1424 by agar dilution method; outline: as §1
Streptococcus pneumoniae [19] = experiment: Antimicrobial activity against Streptococcus pneumoniae isolate 3458 by agar dilution method
Streptococcus pneumoniae [20] = experiment: Antimicrobial activity against Streptococcus pneumoniae isolate 3282 by agar dilution method
Streptococcus pneumoniae [21] = experiment: Antimicrobial activity against Streptococcus pneumoniae isolate 2880 by agar dilution method; outline: as §1
Streptococcus pneumoniae [22] = experiment: Antimicrobial activity against Streptococcus pneumoniae isolate 37 by agar dilution method; outline: as §1
Streptococcus pneumoniae [23] = experiment: Antimicrobial activity against compound-resistant Streptococcus pneumoniae by agar dilution method
Outline: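 Agar dilution on Mueller-Hinton agar with 5% sheep blood, inocula 10^4 CFU/spot. Panel of 45 drug-resistant serotype 19A pneumococci, plus 297 clinical strains grouped as penicillin-susceptible, -intermediate or -resistant (some macrolide- or levofloxacin-resistant, with defined mechanisms). Amoxicillin combined with clavulanate 1:2. S. pneumoniae ATCC 49619 quality control included in each run. MIC range, MIC50 and MIC90 reported.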

Streptococcus pneumoniae [24] = experiment: Antimicrobial activity against Streptococcus pneumoniae isolate 1055 by agar dilution method
Streptococcus pneumoniae [25] = experiment: Antimicrobial activity against compound-susceptible Streptococcus pneumoniae by agar dilution method; outline: as §1
Streptococcus pneumoniae [26] = experiment: Antimicrobial activity against Streptococcus pneumoniae isolate 24 by agar dilution method
Streptococcus pneumoniae [27] = experiment: Antimicrobial activity against Streptococcus pneumoniae isolate 2688 by agar dilution method; outline: as §1
Streptococcus pneumoniae [28] = experiment: Antimicrobial activity against Streptococcus pneumoniae isolate 2617 by agar dilution method; outline: as §1
Streptococcus pneumoniae [29] = experiment: Antimicrobial activity against Streptococcus pneumoniae isolate 3481 by agar dilution method; outline: as §1
Streptococcus pneumoniae [30] = experiment: Antimicrobial activity against Streptococcus pneumoniae isolate 1394 by agar dilution method
Streptococcus pneumoniae [31] = experiment: Antimicrobial activity against Streptococcus pneumoniae isolate 3455 by agar dilution method
Streptococcus pneumoniae [32] = experiment: Antimicrobial activity against Streptococcus pneumoniae isolate 3587 by agar dilution method
Streptococcus pneumoniae [33] = experiment: Antimicrobial activity against Streptococcus pneumoniae isolate 4755 by agar dilution method; outline: as §1

Question: Which results are given for `CC1(C)S[C@@H]2[C@H](NC(=O)Cc3ccccc3)C(=O)N2[C@H]1C(=O)O` [PENICILLIN G]?
Answer: MIC (Streptococcus pneumoniae [1]): 1 µg/mL (≈ 2.99 µM); MIC (Streptococcus pneumoniae [2]): 8 µg/mL (≈ 23.9 µM); MIC (Streptococcus pneumoniae [3]): 2 µg/mL (≈ 5.98 µM); MIC (Streptococcus pneumoniae [4]): 4 µg/mL (≈ 12 µM); MIC50 (Streptococcus pneumoniae [5]): 0.25 µg/mL (≈ 0.748 µM); MIC90 (Streptococcus pneumoniae [5]): 1 µg/mL (≈ 2.99 µM); MIC (Streptococcus pneumoniae [6]): 2 µg/mL (≈ 5.98 µM); MIC (Streptococcus pneumoniae [7]): 4 µg/mL (≈ 12 µM); MIC (Streptococcus pneumoniae [8]): 2 µg/mL (≈ 5.98 µM); MIC (Streptococcus pneumoniae [9]): 16 µg/mL (≈ 47.8 µM); MIC (Streptococcus pneumoniae [10]): 4 µg/mL (≈ 12 µM); MIC (Streptococcus pneumoniae [11]): 4 µg/mL (≈ 12 µM); MIC (Streptococcus pneumoniae [12]): 4 µg/mL (≈ 12 µM); MIC (Streptococcus pneumoniae [13]): 4 µg/mL (≈ 12 µM); MIC (Streptococcus pneumoniae [14]): 2 µg/mL (≈ 5.98 µM); MIC (Streptococcus pneumoniae [15]): 1 µg/mL (≈ 2.99 µM); MIC (Streptococcus pneumoniae [16]): 4 µg/mL (≈ 12 µM); MIC (Streptococcus pneumoniae [17]): 4 µg/mL (≈ 12 µM); MIC (Streptococcus pneumoniae [18]): 2 µg/mL (≈ 5.98 µM); MIC (Streptococcus pneumoniae [19]): 4 µg/mL (≈ 12 µM); MIC (Streptococcus pneumoniae [20]): 4 µg/mL (≈ 12 µM); MIC (Streptococcus pneumoniae [21]): 4 µg/mL (≈ 12 µM); MIC (Streptococcus pneumoniae [22]): 4 µg/mL (≈ 12 µM); MIC (Streptococcus pneumoniae [23]): 2 µg/mL (≈ 5.98 µM); MIC50 (Streptococcus pneumoniae [23]): 2 µg/mL (≈ 5.98 µM); MIC90 (Streptococcus pneumoniae [23]): 4 µg/mL (≈ 12 µM); MIC (Streptococcus pneumoniae [24]): 2 µg/mL (≈ 5.98 µM); MIC50 (Streptococcus pneumoniae [25]): 0.03 µg/mL (≈ 0.0897 µM); MIC90 (Streptococcus pneumoniae [25]): 0.06 µg/mL (≈ 0.179 µM); MIC (Streptococcus pneumoniae [26]): 4 µg/mL (≈ 12 µM); MIC (Streptococcus pneumoniae [27]): 8 µg/mL (≈ 23.9 µM); MIC (Streptococcus pneumoniae [28]): 1 µg/mL (≈ 2.99 µM); MIC (Streptococcus pneumoniae [29]): 8 µg/mL (≈ 23.9 µM); MIC (Streptococcus pneumoniae [30]): 4 µg/mL (≈ 12 µM); MIC (Streptococcus pneumoniae [31]): 4 µg/mL (≈ 12 µM); MIC (Streptococcus pneumoniae [32]): 2 µg/mL (≈ 5.98 µM); MIC (Streptococcus pneumoniae [33]): 8 µg/mL (≈ 23.9 µM)
